Assays:
[1] = melting temperature; fluorescence melt of hairpins on a sequencing array, two-state fit, raised by 9.35 °C to match UV melts; conditions: sodium 0.088 M
In short: (§1)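 Melting temperature and folding enthalpy were derived from bootstrapped two-state fits. The fitted temperatures were raised by 9.35 °C to agree with UV melts, and four replicates were combined by inverse variance. The underlying data were Cy3 fluorescence images of library hairpins, with annealed Cy3 and quencher oligos, on a sequenced MiSeq flow cell in 50 mM Na-HEPES pH 8.0, 25 mM NaCl, taken in 2.5 °C steps up to 60 °C, normalised to pre-quench Cy3 and to control constructs.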

[2] = folding enthalpy; higher = less favourable; fluorescence melt of hairpins on a sequencing array, two-state fit; conditions: sodium 0.088 M
In short: as §1

Row | Sequence | Tm [1] | folding enthalpy [2]
1 | GACAACGAAAGTTTGGTC ((((((....)))..))) | 32.9 °C | -16.4 kcal/mol
2 | GACAACGAAAGTTTTGTC ((((((....)))..))) | 31.8 °C | -24.7 kcal/mol
3 | GACAACGGAAACGTCGTC (((.(((....))).))) | 43.4 °C | -29.5 kcal/mol
4 | GACAACGGAAACGTTGCC (.(((((....))))).) | 44.9 °C | -17.4 kcal/mol
5 | GACAAGCGAAAGCTCGTC (((.(((....))).))) | 49.3 °C | -21 kcal/mol
6 | GACAAGGGAAACTTTGTC (((((.(....).))))) | 36.9 °C | -27.1 kcal/mol
7 | GACAATGCGAAAGCAGTC (((..(((....)))))) | 40.4 °C | -14 kcal/mol
8 | GACAATGGAAACATCGTC (((.(((....))).))) | 32.5 °C | -26.4 kcal/mol
9 | GACACCGAAAGGTAGTC ((((((....))).))) | 50.1 °C | -22.5 kcal/mol
10 | GACACCGAAAGGTCCGTC ((((((....)))..))) | 31.4 °C | -16.9 kcal/mol
11 | GACACCGAAAGGTGGTC ((((((....))).))) | 55.6 °C | -12.8 kcal/mol
12 | GACACCGAAAGGTGTGTC ((((((....)))..))) | 61.6 °C | -11.3 kcal/mol
13 | GACACCGAAAGGTTGTC ((((((....))).))) | 53.2 °C | -25.3 kcal/mol
14 | GACACGGAAACGTGTC ((((((....)))))) | 67.7 °C | -34.9 kcal/mol
15 | GACACGGGAAACCGCATC ((..(((....)))..)) | 20.4 °C | -11.1 kcal/mol
16 | GACACTGCGAAAGCAGTC (((..(((....)))))) | 31.4 °C | -8.12 kcal/mol
17 | GACAGACGAAAGTCCGTC (((.(((....))).))) | 47.5 °C | -26 kcal/mol
18 | GACAGAGAAATCTGTC ((((((....)))))) | 50.9 °C | -33.2 kcal/mol
19 | GACAGAGGAAACTCTGCC (.(((((....))))).) | 41.9 °C | -15.5 kcal/mol

Row | Sequence | Tm [1] | folding enthalpy [2]
20 | GACAGAGGAAACTCTGTC (((((((....))))))) | 60.6 °C | -41.3 kcal/mol
21 | GACAGAGGAAACTTTGTC ((((.((....)).)))) | 36.7 °C | -25.3 kcal/mol
22 | GACAGCACGAAAGTGGTC (((..(((....)))))) | 36 °C | -13.7 kcal/mol
23 | GACAGCCGAAAGGCAGTC (((.(((....))).))) | 60.1 °C | -22.5 kcal/mol
24 | GACAGCCGAAAGGCCGTC (((.(((....))).))) | 55 °C | -18.7 kcal/mol
25 | GACAGCGAAAGCTGCGTC ((((((....)))..))) | 48 °C | -10.1 kcal/mol
26 | GACAGCGAAAGCTTGTC ((((((....))).))) | 52.6 °C | -22 kcal/mol
27 | GACAGCGGAAACGCTGCC (.(((((....))))).) | 52.6 °C | -11.5 kcal/mol
28 | GACAGTGGAAACACCATC ((..(((....)))..)) | 19.9 °C | -10.3 kcal/mol
29 | GACATAACGAAAGTTGTC (((..(((....)))))) | 37.4 °C | -25 kcal/mol
30 | GACATACGAAAGTAGGTC (((.(((....))).))) | 52.7 °C | -39.1 kcal/mol
31 | GACATAGAAATATGTC ((((((....)))))) | 45.5 °C | -30 kcal/mol
32 | GACATCCGAAAGGAAGTC (((.(((....))).))) | 48.8 °C | -36.6 kcal/mol
33 | GACATCGAAAGATGTC ((((((....)))))) | 64.4 °C | -39.7 kcal/mol
34 | GACATCGGAAACGATATC ((.((((....)))).)) | 31.6 °C | -21.9 kcal/mol
35 | GACATCGGAAACGATGTC (((((((....))))))) | 66.6 °C | -44 kcal/mol
36 | GACATGCGAAAGCAAGTC (((.(((....))).))) | 53.3 °C | -25.5 kcal/mol
37 | GACCAACGAAAGTTAGTC (((.(((....))).))) | 38.8 °C | -26 kcal/mol
38 | GACCAAGGAAACCTGGTC (((((.(....).))))) | 47.2 °C | -33.4 kcal/mol

Reference: the array DNA melting data of Ke et al. (doi:10.1101/2024.01.08.574731)
